Type in all cases: cell-based
Assay [1] concerns the target T1, Neuronal acetylcholine receptor subunit alpha-7 (Homo sapiens, UniProt P36544). Description: Antagonist activity at human alpha7 nAChR expressed in Xenopus laevis oocytes assessed as inhibition of ACh-induced inward current at -60 mV holding potential preincubated for 1 min followed by ACh addition by two-microelectrode voltage clamp assay. In short, it runs like this:
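Oocytes expressing human α7 mRNA were clamped at −60 mV on an automated TEVC rig, using electrodes of 50–60 MΩ filled with 1 M KCl/1 M ammonium acetate. The bath was OR2 (88 mM NaCl, 1 mM MgCl₂, 5 mM Hepes, pH 7.6). ACh 100 μM was applied three times with 4 min washes between. Each oocyte then got a 1 min compound preincubation followed by 100 μM ACh plus the same compound concentration. IC50 came from a Hill fit of the fractional current.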

The target in assay [2] is T1, Neuronal acetylcholine receptor subunit alpha-7. Description: Antagonist activity at human alpha7 nAChR expressed in Xenopus laevis oocytes assessed as inhibition of ACh-induced inward current at -60 mV holding potential preincubated for 1 min followed by ACh addition by two-microelectrode voltage clamp assay relative to 2-(2-(2-(2-(4-(5-(1-methylpyrrolidin-2-yl)pyridin-3-yl)-1H-1,2,3-triazol-1-yl)ethoxy)ethoxy)ethoxy)ethanol.

Assay [3] has the same target. The assay is described as follows: Antagonist activity at human alpha7 nAChR expressed in Xenopus laevis oocytes assessed as inhibition of ACh-induced inward current at -60 mV holding potential preincubated for 1 min followed by ACh addition by two-microelectrode voltage clamp assay relative to cyclodextrin reference compound. The method in brief: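 Human α7 mRNA expressed in Xenopus oocytes; automated two-electrode voltage clamp at -60 mV holding, electrodes filled with 1 M KCl/1 M ammonium acetate; OR2 buffer (88 mM NaCl, 1 mM MgCl2, 5 mM Hepes, pH 7.6). Three 100 μM ACh applications spaced by 4 min washes; 1 min compound preincubation, then 100 μM ACh plus compound. IC50 from fit F = 1/[1+([X]/IC50)^nH].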

T1 sequence (P36544 whole entry): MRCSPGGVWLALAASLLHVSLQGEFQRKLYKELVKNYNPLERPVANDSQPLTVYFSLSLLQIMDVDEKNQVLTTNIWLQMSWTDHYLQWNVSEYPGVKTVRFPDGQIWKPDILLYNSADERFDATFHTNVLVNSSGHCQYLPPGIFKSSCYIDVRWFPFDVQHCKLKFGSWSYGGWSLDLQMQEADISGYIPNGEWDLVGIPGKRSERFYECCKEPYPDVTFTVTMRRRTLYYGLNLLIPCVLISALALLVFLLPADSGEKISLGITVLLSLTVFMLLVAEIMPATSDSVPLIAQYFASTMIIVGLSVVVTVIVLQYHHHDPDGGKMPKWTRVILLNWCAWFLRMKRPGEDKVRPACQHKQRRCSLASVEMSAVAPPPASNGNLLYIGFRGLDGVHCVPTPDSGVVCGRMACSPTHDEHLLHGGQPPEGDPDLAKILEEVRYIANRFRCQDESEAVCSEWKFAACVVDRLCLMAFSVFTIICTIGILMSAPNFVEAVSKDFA

As for `CN1CCCC1c1cncc(-c2cn(CCOCCOCCOCCOCCOCCOCCOCCOCCOCCOCCOCCOCCOCCOCCOCCOCCOCCOCCOCCOCCOCCOCCOCCOCCOCCOCCOCCn3cc(-c4cncc(C5CCCN5C)c4)nn3)nn2)c1` (configuration not stated), in assay [1], the concentration for half-maximal inhibition (IC50) is 21 µM and the inhibition entry was “Dose-dependent effect”. The fold change (FC) in assay [2] amounted to 4.6.

On to `CN1CCCC1c1cncc(-c2cn(CCOCCOCCOCCOCCOCCOCCOCCOCCOCCOCCOCCOCCOCCOCCOCCOCCOCCOCCOCCn3cc(-c4cncc(C5CCCN5C)c4)nn3)nn2)c1` (configuration not stated), for which, in assay [1], the IC50 is 160 µM and the inhibition result is “Dose-dependent effect”. Also, in assay [2], the fold change (FC) turned out to be 0.61.

With `CN1CCCC1c1cncc(-c2cn(CCOCCOCCOCCOCCOCCOCCOCCn3cc(-c4cncc(C5CCCN5C)c4)nn3)nn2)c1` (configuration not stated), in assay [1], the 50% inhibitory concentration (IC50) amounted to 611 µM and the inhibition result was “Dose-dependent effect”. The fold change (FC) in assay [2] came to 0.16.

In the case of `CN1CCCC1c1cncc(-c2cn(C[C@H]3O[C@@H]4O[C@H]5[C@H](O)[C@@H](O)[C@@H](O[C@H]6[C@H](O)[C@@H](O)[C@@H](O[C@H]7[C@H](O)[C@@H](O)[C@@H](O[C@H]8[C@H](O)[C@@H](O)[C@@H](O[C@H]9[C@H](O)[C@@H](O)[C@@H](O[C@H]%10[C@H](O)[C@@H](O)[C@@H](O[C@H]3[C@H](O)[C@H]4O)O[C@@H]%10Cn3cc(-c4cncc(C%10CCCN%10C)c4)nn3)O[C@@H]9Cn3cc(-c4cncc(C9CCCN9C)c4)nn3)O[C@@H]8Cn3cc(-c4cncc(C8CCCN8C)c4)nn3)O[C@@H]7Cn3cc(-c4cncc(C7CCCN7C)c4)nn3)O[C@@H]6Cn3cc(-c4cncc(C6CCCN6C)c4)nn3)O[C@@H]5Cn3cc(-c4cncc(C5CCCN5C)c4)nn3)nn2)c1` (some centres not stated), in assay [1], the IC50 was determined as 196 µM and the inhibition result was “Dose-dependent effect”. For the same compound, the fold change (FC) in assay [3] was 0.14.

As to `CN1CCCC1c1cncc(-c2cn(CCOCCOCCOCCO)nn2)c1` (configuration not stated), in assay [1], the IC50 came out at 195 µM and the inhibition entry was “Dose-dependent effect”.

Take `CN1CCCC1c1cncc(-c2cn(CCOCCOCCOCCOCCOCCOCCOCCOCCOCCOCCOCCn3cc(-c4cncc(C5CCCN5C)c4)nn3)nn2)c1` (configuration not stated): in assay [1], the IC50 is 300 µM and the inhibition result was “Dose-dependent effect”. In assay [2], the fold change (FC) was determined as 0.32.

As for `CN1CCCC1c1cncc(-c2cn(CCOCCOCCOCCn3cc(-c4cncc(C5CCCN5C)c4)nn3)nn2)c1` (configuration not stated), in assay [1], the IC50 came to 12 µM and the inhibition result was “Dose-dependent effect”. The fold change (FC) in assay [2] turned out to be 8.1.

For `CN1CCCC1c1cncc(-c2cn(C[C@H]3O[C@@H]4O[C@H]5[C@H](O)[C@@H](O)[C@@H](O[C@H]6[C@H](O)[C@@H](O)[C@@H](O[C@H]7[C@H](O)[C@@H](O)[C@@H](O[C@H]8[C@H](O)[C@@H](O)[C@@H](O[C@H]9[C@H](O)[C@@H](O)[C@@H](O[C@H]%10[C@H](O)[C@@H](O)[C@@H](O[C@H]3[C@H](O)[C@H]4O)O[C@@H]%10CO)O[C@@H]9CO)O[C@@H]8CO)O[C@@H]7CO)O[C@@H]6CO)O[C@@H]5CO)nn2)c1` (some centres not stated), in assay [1], the half-inhibitory concentration (IC50) stood at 56 µM and the inhibition result was “Dose-dependent effect”.

The values are drawn from ChEMBL document CHEMBL4330154, “Di- and heptavalent nicotinic analogues to interfere with α7 nicotinic acetylcholine receptors” (Bioorg Med Chem, 2019).
